The values below come from ChEMBL document CHEMBL1933059, “Imidazo [4,5f][1,10] phenanthroline derivatives as inhibitor of c-myc gene expression in A549 cells via NF-κB pathway” (Bioorg Med Chem Lett, 2012).

The test system of assay [1] is A549. Nature of the assay: Cytotoxicity against human A549 cells after 72 hrs by MTT assay. It counts as functional, cell-based. The settings on record: A549, 72 h. A digest of the protocol:
(§1)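 MTT growth-inhibition assay; IC50 values given as mean ± SD of triplicates.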
For orientation: Tetrazolium dyes change colour on reduction, which living cells bring about.

Assay [2] deals with A-375. Nature of the assay: Cytotoxicity against human A375 cells after 72 hrs by MTT assay. It counts as functional, cell-based. The settings on record: A-375, 72 h. A digest of the protocol: as §1
The test system of assay [3] is A549. Nature of the assay: Inhibition of NFkappa B in human A549 cells assessed as decrease in c-myc protein expression after 24 to 48 hrs by Western blot analysis. It counts as cell-based. A digest of the protocol: (§2)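 A549 cells treated at 1, 2.5 and 5 μM. Timepoints: IκBα 24 h, p65 24 h, c-myc 24 and 48 h. Total cell lysates resolved on 10% polyacrylamide gels and immunoblotted with protein-specific antibodies. β-actin and GAPDH serve as internal controls. Mean ± SD of triplicates.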

Assay [4] concerns Bel-7402. Description: Cytotoxicity against human Bel7402 cells after 72 hrs by MTT assay. Type of assay: functional, cell-based. The settings on record: Bel-7402, 72 h. A digest of the protocol: as §1
A short description of assay [5]: Cytotoxicity against human HO8910 cells after 72 hrs by MTT assay. It counts as functional, cell-based. Particulars: HO-8910, 72 h. A digest of the protocol:
as §1

Assay [6] has as its system A549. Description: Induction of IkappaBalpha protein expression in human A549 cells after 24 hrs by Western blot analysis. Type of assay: functional, cell-based. In short, it runs like this: as §2
On the technique in general: Immunoblotting shows a protein as a band on a membrane.

The subject of assay [7] is A549. Nature of the assay: Inhibition of NFkappa B in human A549 cells assessed as down regulation of NF-kappaB p65 protein expression after 24 hrs by Western blot analysis. It counts as cell-based. In short, it runs like this:
as §2

Assay [8] relates to A549. Nature of the assay: Induction of apoptosis in human A549 cells at 2.5 uM after 24 hrs by annexinV-propidium iodide staining-based flow cytometric analysis (reference value: 10.81%). It counts as functional.
The subject of assay [9] is HepG2. Nature of the assay: Cytotoxicity against human HepG2 cells after 72 hrs by MTT assay. It counts as functional, cell-based. Particulars: HepG2, 72 h. In short, it runs like this:
as §1

Assay [10] concerns A549. Nature of the assay: Induction of apoptosis in human A549 cells at 1 uM after 24 hrs by annexinV-propidium iodide staining-based flow cytometric analysis (reference value: 10.81%). It counts as functional.
The nature of assay [11]: Cytotoxicity against human CNE1 cells after 72 hrs by MTT assay. It counts as functional, cell-based. The settings on record: CNE. In short, it runs like this: as §1
In assay [12] the test system is A549. Description: Down regulation of c-myc gene expression in human A549 cells after 24 to 48 hrs by qRT-PCR analysis. Type of assay: functional, cell-based. Background: In qPCR the cycle at which signal appears reflects the starting amount.
Assay [13] relates to A549. Description: Induction of apoptosis in human A549 cells at 5 uM after 24 hrs by annexinV-propidium iodide staining-based flow cytometric analysis (reference value: 10.81%). It counts as functional.
For assay [14], the system named is A549. Nature of the assay: Inhibition of NFkappa B in human A549 cells assessed as decrease in c-myc protein expression at 1 to 5 uM by Western blot analysis. It counts as cell-based. Particulars: TDE = time-dependent effect. In short, it runs like this:
as §2

Assay [15] has as its system A549. Nature of the assay: Inhibition of NFkappa B in human A549 cells assessed as down regulation of NF-kappaB p65 protein expression at 1 to 5 uM by Western blot analysis. Type of assay: cell-based. Particulars: TDE = time-dependent effect. In short, it runs like this:
as §2

`COc1ccc(-c2nc3c4cccnc4c4ncccc4c3[nH]2)cc1` displayed an IC50 in assay [1] of 1360 nM.

In assay [1], `CC(C)Oc1ccc(-c2nc3c4cccnc4c4ncccc4c3[nH]2)cc1` registered an IC50 of 31900 nM.

On to `CCCCOc1ccc(-c2nc3c4cccnc4c4ncccc4c3[nH]2)cc1`, for which the midpoint of inhibition in assay [1], the IC50, lay at 35500 nM. The IC50 values of the last two compounds are within 1.5-fold of each other.

Regarding `FC(F)(F)c1ccc(-c2nc3c4cccnc4c4ncccc4c3[nH]2)cc1`, in assay [1], the IC50 came to 1730 nM.

With `Clc1ccc(-c2nc3c4cccnc4c4ncccc4c3[nH]2)cc1`, the IC50 in [1] is 1060 nM.

Consider `Cc1ccc(-c2nc3c4cccnc4c4ncccc4c3[nH]2)cc1`, for which the IC50 in [1] was 1330 nM.

For the compound `CCOc1ccc(-c2nc3c4cccnc4c4ncccc4c3[nH]2)cc1`, in assay [1], the IC50 stood at 1960 nM.

`CCCOc1ccc(-c2nc3c4cccnc4c4ncccc4c3[nH]2)cc1` yielded an IC50 in [1] of 18000 nM.

As to `Brc1ccc(-c2nc3c4cccnc4c4ncccc4c3[nH]2)cc1`, the IC50 in assay [2] was 980 nM; in [4] it was 5800 nM; in assay [5] it was 1560 nM; in [9] it was 4300 nM; in assay [1], 850 nM; in [11], 1200 nM. The inhibition entry in assay [3] is “Dose-dependent effect”; in assay [7], “Dose-dependent effect”; in assay [14] it was “tde”; in [15], “tde”. Moreover, the Activity result in assay [6] was “Dose-dependent effect”; in assay [8] it was 43.26%; in assay [10], 35.26%; in [12], “Dose-dependent effect”; in [13] it was 50.94%.

As for `Fc1ccc(-c2nc3c4cccnc4c4ncccc4c3[nH]2)cc1`, half-maximal inhibition in assay [1] (IC50) required 1090 nM.

The term IC50 denotes the midpoint of a concentration-inhibition curve. A low value points to greater potency.
